Columns and labels:
[1] = Cytotoxicity against BALB/c mouse TH2 cells after 48 hrs by Trypan blue assay; type: cell-based; settings: read-out: LD50
How it was run: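 Splenocytes from OVA/alum-immunized female Balb-C mice (6-8 weeks) in RPMI-1640 at 1.3 × 10^6 cells/mL, exposed to compound in DMSO with OVA allergen for 48 h. Adherent cells stained with trypan blue and counted visually on a hemocytometer to assess viability.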

[2] = Inhibition of pro-inflammatory cytokine IL5 production in ovalbumin-stimulated BALB/c mouse TH2 cells after 48 hrs by sandwich-ELISA; type: functional, cell-based; settings: TH2, 48 h
How it was run: (§1)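 Splenocytes from female Balb-C mice (6-8 weeks) immunized subcutaneously weekly for four weeks with 25 µg OVA adsorbed to 1 mg alum in PBS. Cells in RPMI-1640 at 1.3 × 10^6 cells/mL, given compound in DMSO plus OVA allergen; DMSO and DMSO+OVA replicate wells as controls. After 48 h incubation, supernatant cytokine measured by colorimetric sandwich ELISA.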

[3] = Inhibition of pro-inflammatory cytokine IL13 production in ovalbumin-stimulated BALB/c mouse TH2 cells after 48 hrs by sandwich-ELISA; type: functional, cell-based; settings: TH2, 48 h; how it was run: as §1
[4] = Inhibition of pro-inflammatory cytokine IL5 production in ovalbumin-stimulated BALB/c mouse TH2 cells at 5 nM after 48 hrs by sandwich-ELISA relative to control; type: functional; parameters: scale not given: the % may be the effect or the level left
How it was run: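 Splenocytes from female BALB/c mice (6-8 weeks) were used, taken after weekly subcutaneous immunisation for 4 weeks with 25 µg OVA on 1 mg alum in PBS. Cells were held at 1.3 × 10^6 cells/mL in RPMI-1640 and given compound in DMSO plus OVA for 48 h. Controls were DMSO ± OVA wells. Supernatant IL-5 was read by colorimetric sandwich ELISA.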

[5] = Inhibition of pro-inflammatory cytokine TNFalpha production in ovalbumin-stimulated BALB/c mouse APC at 10 nM after 48 hrs by sandwich-ELISA relative to control; type: functional; parameters: scale not given: the % may be the effect or the level left; how it was run: as §1
[6] = Inhibition of pro-inflammatory cytokine IL1 production in ovalbumin-stimulated BALB/c mouse APC at 10 nM after 48 hrs by sandwich-ELISA relative to control; type: functional; parameters: scale not given: the % may be the effect or the level left; how it was run: as §1
[7] = Therapeutic index, ratio of LD50 for BALB/c mouse TH2 cells to IC50 for pro-inflammatory cytokine production in BALB/c mouse TH2 cells; type: cell-based; settings: read-out: TI
How it was run: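 Splenocytes came from OVA/alum-immunised female BALB/c mice (25 µg OVA s.c. weekly for 4 weeks) and were held at 1.3 × 10^6 cells/mL in RPMI-1640. They were exposed to compound in DMSO with OVA for 48 h, with DMSO ± OVA control wells. Cytokines in the supernatant were measured by sandwich ELISA. Viability of adherent cells was scored by trypan blue hemocytometer counting.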

SMILES | CC50 at 48 h [1] [nM] | IC50 [2] [nM] | IC50 [3] [nM] | Activity [4] [%] | Activity [5] [%] | Activity [6] [%] | selectivity ratio [7]
C[C@@H]1C[C@H]2[C@@H]3CCC4=CC(=O)C=C[C@]4(C)[C@@]3(F)[C@@H](O)C[C@]2(C)[C@@]1(O)C(=O)CO [DEXAMETHASONE] | > 7100 | 5 | 5 | >80 | – | – | –
CC(=O)O[C@H]1[C@H](C)OC(=O)[C@@H](NC(=O)c2cccc(NC=O)c2O)[C@@H](C)OC(=O)[C@@H]1Cc1ccccc1 [SPLENOCIN A] | > 1800 | 3.1 | – | – | – | – | –
CC(C)C(=O)O[C@H]1[C@H](C)OC(=O)[C@@H](NC(=O)c2cccc(NC=O)c2O)[C@@H](C)OC(=O)[C@@H]1Cc1ccccc1 [SPLENOCIN B] | > 1700 | 1.8 | 1.6 | >80 | 75 | 85 | > 500
CCC(C)C(=O)O[C@H]1[C@H](C)OC(=O)[C@@H](NC(=O)c2cccc(NC=O)c2O)[C@@H](C)OC(=O)[C@@H]1Cc1ccccc1 (some centres undefined) [SPLENOCIN C] | > 560 | 6.7 | 7.3 | – | – | – | –
CC[C@H]1C(=O)O[C@H](C)[C@H](NC(=O)c2cccc(NC=O)c2O)C(=O)O[C@@H](C)[C@@H]1OC(=O)c1ccccc1 [SPLENOCIN D] | > 550 | 47.9 | 43.7 | – | – | – | –
CCCC[C@H]1C(=O)O[C@H](C)[C@H](NC(=O)c2cccc(NC=O)c2O)C(=O)O[C@@H](C)[C@@H]1OC(=O)c1ccccc1 [SPLENOCIN E] | > 570 | 16.6 | 15.9 | – | – | – | –
CCCCC[C@H]1C(=O)O[C@H](C)[C@H](NC(=O)c2cccc(NC=O)c2O)C(=O)O[C@@H](C)[C@@H]1OC(=O)c1ccccc1 [SPLENOCIN F] | > 560 | 9.4 | 6.8 | – | – | – | –
CCCCCC[C@H]1C(=O)O[C@H](C)[C@H](NC(=O)c2cccc(NC=O)c2O)C(=O)O[C@@H](C)[C@@H]1OC(=O)c1ccccc1 [SPLENOCIN G] | > 550 | 5 | 5.2 | – | 75 | 85 | –
CCCCC(C)C[C@H]1C(=O)O[C@H](C)[C@H](NC(=O)c2cccc(NC=O)c2O)C(=O)O[C@@H](C)[C@@H]1OC(=O)c1ccccc1 (some centres undefined) [SPLENOCIN H] | > 1600 | 4.3 | 5.1 | – | – | – | –
C[C@@H]1OC(=O)[C@@H](NC(=O)c2cccc(NC=O)c2O)[C@@H](C)OC(=O)[C@H](Cc2ccccc2)[C@H]1OC(=O)c1ccccc1 [SPLENOCIN I] | > 540 | 15.8 | 15.2 | – | – | – | –
C[C@@H]1OC(=O)[C@@H](NC(=O)c2cccc(NC=O)c2O)[C@@H](C)OC(=O)[C@H](Cc2ccccc2)[C@H]1O [SPLENOCIN J] | > 6000 | 1020 | 826 | – | – | – | –
